Experiment [1] is filed under the species Cavia porcellus. The experiment in a line: Effect on the contractile force of spontaneously beating atria from Reserpine-treated guinea pigs as percentage variation from the control at concentration of 10E-6 M. The experiment is classed as functional. The method, boiled down: (§1)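 Atria from reserpine-treated guinea pigs (reserpine 2 mg/kg ip, 48 and 24 h before death; only tyramine-unresponsive preparations used). Bath solution at 29 °C, gassed 95% O2/5% CO2, pH 7.5, resting tension […]. After 90 min equilibration, compound added cumulatively, 5 min per concentration. Isometric developed-tension amplitude or beating rate given as % variation from untreated control. Mean ± SEM, 6-10 assays.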

Experiment [2] is filed under the species Cavia porcellus. The experiment in a line: Compound was evaluated for its effect on the frequency rate of spontaneously beating atria from Reserpine-treated guinea pigs as percentage variation from the control at different concentration of 10E-5 M. It is filed as functional. The gist of the method:
as §1

The species named for experiment [3] is Cavia porcellus. The experiment in a line: Compound was evaluated for its effect on the frequency rate of spontaneously beating atria from Reserpine-treated guinea pigs as percentage variation from the control at different concentration of 10E-3 M. The experiment is classed as functional. The method, boiled down:
as §1

Experiment [4] is filed under the species Cavia porcellus. The experiment is described as follows: Compound was evaluated for its effect on the frequency rate of spontaneously beating atria from Reserpine-treated guinea pigs as percentage variation from the control at different concentration of 3 x 10E-5 M. It is filed as functional. The method, boiled down:
as §1

Experiment [5] is filed under the species Cavia porcellus. The experiment in a line: Compound was evaluated for its effect on the frequency rate of spontaneously beating atria from Reserpine-treated guinea pigs as percentage variation from the control at different concentration of 10E-4 M. It is filed as functional. The method, boiled down:
as §1

The species named for experiment [6] is Cavia porcellus. The experiment in a line: Effect on the contractile force of spontaneously beating atria from Reserpine-treated guinea pigs as percentage variation from the control at concentration of 10E-3 M. The experiment is classed as functional. The method, boiled down:
as §1

Experiment [7] is filed under the species Cavia porcellus. The experiment is described as follows: Effect on the contractile force of spontaneously beating atria from Reserpine-treated guinea pigs as percentage variation from the control at concentration of 3 x 10E-5 M. The experiment is classed as functional. The gist of the method:
as §1

For experiment [8], the species on record is Cavia porcellus. The experiment in a line: Effect on the contractile force of spontaneously beating atria from Reserpine-treated guinea pigs as percentage variation from the control at concentration of 3 x 10E-6 M. The experiment is classed as functional. The method, boiled down: as §1
The species entered for experiment [9] is Cavia porcellus. The experiment is described as follows: Compound was evaluated for its effect on the frequency rate of spontaneously beating atria from Reserpine-treated guinea pigs as percentage variation from the control at different concentration of 3 x 10E-4 M. The experiment is classed as functional. The gist of the method: as §1
Experiment [10] is filed under the species Cavia porcellus. The experiment is described as follows: Compound was evaluated for its effect on the frequency rate of spontaneously beating atria from Reserpine-treated guinea pigs as percentage variation from the control at different concentration of 10E-6 M. The experiment is classed as functional. The gist of the method:
as §1

The species entered for experiment [11] is Cavia porcellus. The experiment is described as follows: Effect on the contractile force of spontaneously beating atria from Reserpine-treated guinea pigs as percentage variation from the control at concentration of 10E-5 M. The experiment is classed as functional. The method, boiled down: as §1
For experiment [12], the species on record is Cavia porcellus. The experiment is described as follows: Effect on the contractile force of spontaneously beating atria from Reserpine-treated guinea pigs as percentage variation from the control at concentration of 3 x 10E-4 M. It is filed as functional. The method, boiled down:
as §1

For experiment [13], the species on record is Cavia porcellus. The experiment in a line: Effect on the contractile force of spontaneously beating atria from Reserpine treated guinea pigs as percentage variation from the control at concentration of 10E-4 M. It is filed as functional. The method, boiled down:
as §1

The species named for experiment [14] is Cavia porcellus. The experiment is described as follows: Compound was evaluated for its effect on the frequency rate of spontaneously beating atria from Reserpine-treated guinea pigs as percentage variation from the control at different concentration of 3 x10E-6 M. The experiment is classed as functional. The gist of the method:
as §1

The species named for experiment [15] is Cavia porcellus. The experiment is described as follows: Compound was evaluated for its effect on the frequency rate of spontaneously beating atria from Reserpine-treated guinea pigs as percentage variation from the control at concentration of 3 x 10E-6 M. The experiment is classed as functional. The method, boiled down: as §1
The species named for experiment [16] is Cavia porcellus. The experiment is described as follows: Effect on the frequency rate of spontaneously beating atria from Reserpine-treated guinea pigs as percentage variation from the control at concentration of 10E-5 M. It is filed as functional. The method, boiled down: as §1
The species entered for experiment [17] is Cavia porcellus. The experiment is described as follows: Compound was evaluated for its effect on the frequency rate of spontaneously beating atria from Reserpine-treated guinea pigs as percentage variation from the control at concentration of 3 x 10E-5 M. It is filed as functional. The method, boiled down:
as §1

The species named for experiment [18] is Cavia porcellus. The experiment in a line: Compound was evaluated for its effect on the contractile force of spontaneously beating atria from Reserpine-treated guinea pigs as percentage variation from the control at concentration 10E-3 M. It is filed as functional. The gist of the method:
as §1

The species entered for experiment [19] is Cavia porcellus. The experiment is described as follows: Effect on the frequency rate of spontaneously beating atria from Reserpine-treated guinea pigs as percentage variation from the control at concentration of 10E-4 M. It is filed as functional. The gist of the method: as §1
Experiment [20] is filed under the species Cavia porcellus. The experiment in a line: Compound was evaluated for its effect on the frequency rate of spontaneously beating atria from Reserpine-treated guinea pigs as percentage variation from the control at concentration of 3 x 10E-4 M. It is filed as functional. The gist of the method:
as §1

The species named for experiment [21] is Cavia porcellus. The experiment is described as follows: Compound was evaluated for its effect on the frequency rate of spontaneously beating atria from Reserpine-treated guinea pigs as percentage variation from the control at concentration of 10e-6 M. It is filed as functional. The gist of the method:
as §1

Experiment [22] is filed under the species Cavia porcellus. The experiment in a line: Effect on the frequency rate of spontaneously beating atria from Reserpine-treated guinea pigs as percentage variation from the control at concentration of 10E-3 M. The experiment is classed as functional. The gist of the method: as §1
Experiment [23] is filed under the species Cavia porcellus. The experiment in a line: Inotropic effect in electrically driven left atrium from reserpine-treated guinea pigs at concentration of 10E-5 M. The experiment is classed as functional, Cardiac atrium. The gist of the method: (§2)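 Electrically driven left atrium from reserpine-treated guinea pigs (tyramine-unresponsive), 29 °C, pH 7.5, resting tension […], 90 min equilibration. Compound dissolved in DMSO and added cumulatively, 5 min per step. Where used, adenosine deaminase was preincubated 20 min, and basal force was taken after ADA addition. Developed tension given as % change over control. Mean ± SEM of six assays.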

For experiment [24], the species on record is Cavia porcellus. The experiment in a line: Inotropic effect in electrically driven left atrium from reserpine-treated guinea pigs at concentration of 10E-4 M. The experiment is classed as functional, Cardiac atrium. The gist of the method:
as §2

Experiment [25] is filed under the species Cavia porcellus. The experiment in a line: Inotropic effect in electrically driven left atrium from reserpine-treated guinea pigs at concentration of 10E-6 M. The experiment is classed as functional, Cardiac atrium. The gist of the method:
as §2

The species entered for experiment [26] is Cavia porcellus. The experiment in a line: Inotropic effect in electrically driven left atrium from reserpine-treated guinea pigs at concentration of 3 x 10E-5 M. It is filed as functional, Cardiac atrium. The method, boiled down: as §2
The species entered for experiment [27] is Cavia porcellus. The experiment is described as follows: Effect on the frequency rate of spontaneously beating atria from Reserpine-treated guinea pigs as percentage variation from the control at concentration of 10E-6 M. The experiment is classed as functional. The gist of the method:
as §1

The species entered for experiment [28] is Cavia porcellus. The experiment in a line: Inotropic effect in electrically driven left atrium from reserpine-treated guinea pigs at concentration of 3 x 10E-6 M. It is filed as functional, Cardiac atrium. The gist of the method:
as §2

The species named for experiment [29] is Cavia porcellus. The experiment is described as follows: Inotropic effect in electrically driven left atrium from reserpine-treated guinea pigs at concentration of 3 x 10E-4 M. It is filed as functional, Cardiac atrium. The gist of the method:
as §2

The species entered for experiment [30] is Cavia porcellus. The experiment in a line: Inotropic effect in electrically driven left atrium from reserpine-treated guinea pigs at concentration of 10E-3 M. It is filed as functional, Cardiac atrium. The gist of the method: as §2

Consider `CN(C)c1ncccn1`, for which the Variation is given as 0% in [1]; 1.33% in experiment [2]; 25.17% in experiment [3]; 3.72% in experiment [4]; 9.72% in experiment [5]; 41.66% in experiment [6]. Further, the Variation was 11.63% in experiment [7]; 4.92% in experiment [8]; 17.44% in [9]; 0% in experiment [10]; 9.17% in experiment [11]; 37.73% in experiment [12]. For the same molecule, the Variation is 15.08% in experiment [13] and 0% in [14].

On to `CCOC(=O)c1cnc(N(C)C)nc1C`, for which the Variation is 0% in experiment [15]; 2.79% in [1]; 0% in experiment [16]; 3.57% in experiment [17]; 15.88% in [7]; -49.52% in experiment [18]. The Variation was 7.12% in [8]; 7.14% in [19]; 9.91% in experiment [11]; -25.87% in experiment [12]; -21.41% in experiment [13]; 10.71% in [20]. Also, the Variation in experiment [21] is on record as -3.57%; in experiment [22], -17.85%.

On to `Cc1[nH]c(=O)c(C#N)cc1-c1ccncc1` [MILRINONE], for which the Variation in experiment [23] was 13.25%; in [15] it was 0%; in experiment [1] it was 0%; in [16], 15.22%; in experiment [24], 35.61%; in [25] it was 0%. Also, the Variation in experiment [26] is recorded as 22.81%; in experiment [17], 27.09%; in experiment [27], 0%; in experiment [6], 31.09%; in experiment [7] it was 30.32%; in [8] it was 0%. Moreover, the Variation in [28] was 9.31%; in experiment [19] it was 34.16%; in [11], 16.31%; in experiment [12], 45.62%; in experiment [13] it was 37.77%; in [20], 42.85%. Moreover, the Variation in experiment [29] was determined as 45.61%; in experiment [30], 42.89%; in [22], 37.2%.

The values are drawn from ChEMBL document CHEMBL1129639, “Synthesis and cardiotonic activity of novel pyrimidine derivatives: crystallographic and quantum chemical studies” (J Med Chem, 1996).
